According to the array DNA melting data of Ke et al. (doi:10.1101/2024.01.08.574731):

Legend:
[1] = melting temperature; fluorescence melt of hairpins on a sequencing array, two-state fit, raised by 9.35 °C to match UV melts; settings: sodium 0.088 M
In short: (§1)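 Folding enthalpy and melting temperature come from bootstrapped two-state fits to Cy3 fluorescence of library hairpins carrying annealed Cy3 and quencher oligos on a sequenced MiSeq flow cell. Imaging was done in 50 mM Na-HEPES pH 8.0, 25 mM NaCl, stepping by 2.5 °C up to 60 °C, and signals were normalised to pre-quench Cy3 and to control constructs. Results of four replicates were combined by inverse variance, and fitted temperatures were raised by 9.35 °C to match UV melts.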

[2] = folding enthalpy; higher = less favourable; fluorescence melt of hairpins on a sequencing array, two-state fit; settings: sodium 0.088 M
In short: as §1

Sequence | Tm [1] | folding enthalpy [2]
GGAACCGGAAACGGCTCC (((.(((....))).))) | 50 °C | -28.5 kcal/mol
GCCTCCGAAAGGAAGGC ((((((....))).))) | 62 °C | -31.9 kcal/mol
GATCCTTATAAGGATC ((((((....)))))) | 53.9 °C | -36 kcal/mol
GCCGGGTCGAAAGACGGC (((..(((....)))))) | 54.9 °C | -31 kcal/mol
GTTCCCGAAAGGGTTAAC ((((((....)))..))) | 30.1 °C | -8.45 kcal/mol
GGGAAAGGAAACCTTCCC (((((.(....).))))) | 39.2 °C | -28.2 kcal/mol
GTCAGTCGAAAGACGGAC (((.(((....))).))) | 56.2 °C | -33.3 kcal/mol
GTCCGGGGAAACCTGGGC (.((.((....)).)).) | 48.3 °C | -29.8 kcal/mol
GGGGCCGAAAGGCTTCCC ((((((....)))..))) | 46.4 °C | -13.5 kcal/mol
GATCTCCTATGAGATC ((((((....)))))) | 53.4 °C | -39.2 kcal/mol
GTAGTACGAAAGTAATAC (((.(((....))).))) | 43.2 °C | -28.9 kcal/mol
GTTATCGAAAGATATAAC ((((((....)))..))) | 29.3 °C | -11.3 kcal/mol
GCTTTACCGAAAGGTAGC (((..(((....)))))) | 37.7 °C | -13 kcal/mol
GCTCCCGAAAGGGCAGC ((((((....))).))) | 55.2 °C | -30.2 kcal/mol
CGTACGGAAACGTGAACG ((((((....)))..))) | 37.4 °C | -15.1 kcal/mol
GCCATGCGAAAGCCTTGC ((.(.((....)).).)) | 26.6 °C | -10 kcal/mol
GCGACTGCTCGC ((((....)))) | 50.4 °C | -16.5 kcal/mol
GTCCAGGGAAACCTGAAC ((.((((....)))).)) | 35.9 °C | -19.5 kcal/mol
GGGAGCGGAAACGCCCCC (((.(((....))).))) | 61.4 °C | -27.4 kcal/mol
GATCAACAACTTGATC ((((((....)))))) | 38.4 °C | -35.1 kcal/mol
GGCCCGGGAAACCAGGCC ((((.((....)).)))) | 55.3 °C | -37.9 kcal/mol
GATCGGTTAACCGATC ((((((....)))))) | 58.8 °C | -47.3 kcal/mol
GGAACCACGAAAGTGTCC (((..(((....)))))) | 28.1 °C | -11.2 kcal/mol

Sequence | Tm [1] | folding enthalpy [2]
GATCCTACACAGGATC ((((((....)))))) | 51.6 °C | -35.9 kcal/mol
GATGGGGGAAACTCCGTC ((.((.(....).)).)) | 38 °C | -20.2 kcal/mol
GCGACACGTCGC ((((....)))) | 61.4 °C | -28.3 kcal/mol
GATCCGATTCCGGATC ((((((....)))))) | 57.1 °C | -43.5 kcal/mol
GCTCAGTCGAAAGACAGC (((..(((....)))))) | 37.3 °C | -15.3 kcal/mol
GGAGAGGGAAACCTTTCC (((.(((....))).))) | 38.2 °C | -27.3 kcal/mol
GTCTAACGAAAGTTCGAC (((.(((....))).))) | 43.2 °C | -28.3 kcal/mol
GGTGCACGAAAGTGACC (((.(((....)))))) | 49 °C | -17.4 kcal/mol
CGCTCGCGGAAACGCGCG (((..(((....)))))) | 61.2 °C | -7.4 kcal/mol
GGGGAGCGAAAGCTTCCC (((.(((....))).))) | 68.2 °C | -36.5 kcal/mol
GCTTATCGAAAGATGAGC (((.(((....))).))) | 50.6 °C | -54.6 kcal/mol
GATCCTACCAAGGATC ((((((....)))))) | 53.2 °C | -38.1 kcal/mol
GATCAGAATTCTGATC ((((((....)))))) | 50.4 °C | -43.5 kcal/mol
GTGTTCGGAAACGAATAC ((.((((....)))).)) | 49.2 °C | -31.7 kcal/mol
GGAGTGTCGAAAGACTCC (((..(((....)))))) | 39.2 °C | -17.2 kcal/mol
GTCTTCGGAAACGGAGAC ((((.((....)).)))) | 50.4 °C | -39.1 kcal/mol
GGCTTTGAAAAAAGCC ((((((....)))))) | 57.6 °C | -38.5 kcal/mol
GCTCCCGAAAGGGTCAGC ((((((....)))..))) | 41 °C | -13.5 kcal/mol
GGCTTGGGAAACCGAGCC ((((.((....)).)))) | 58.5 °C | -54.1 kcal/mol
GTATGTCCGAAAGGATAC (((..(((....)))))) | 26.8 °C | -16.3 kcal/mol
GACAGAGCGAAAGCTGTC (((..(((....)))))) | 46.7 °C | -18.3 kcal/mol
GAAACCGAAAGGTAATTC ((((((....)))..))) | 27.9 °C | -9.6 kcal/mol
GTATCCGAAAGGAGTAC ((((((....))).))) | 35.5 °C | -19.1 kcal/mol

Sequence | Tm [1] | folding enthalpy [2]
GATCCCCACGGGATC ((((((...)))))) | 63.4 °C | -34.9 kcal/mol
GATCACCCAGGTGATC ((((((....)))))) | 61.6 °C | -35.7 kcal/mol
GCTTACGAAAGTAAAGC ((((((....))).))) | 49.6 °C | -23.8 kcal/mol
GATCTAAGCCTAGATC ((((((....)))))) | 39.1 °C | -31.9 kcal/mol
GCGAAACTCGC ((((...)))) | 47.4 °C | -18.9 kcal/mol
GTTCCGGGAAACTGGAAC (((((.(....).))))) | 52.5 °C | -39.6 kcal/mol
GGCTCGGGAAACTGAGCC (((((.(....).))))) | 61.4 °C | -61.1 kcal/mol
GGCATGGGAAACTATGCC (((((.(....).))))) | 53.6 °C | -38.9 kcal/mol
GATCGGTCTCCGATC ((((((...)))))) | 57.4 °C | -43.1 kcal/mol
GGCCCCCGAAAGGGTGCC (((.(((....))).))) | 64.5 °C | -27.9 kcal/mol
GCGCAGCGAAAGCTTTGC ((..(((....)))..)) | 38.8 °C | -6.59 kcal/mol
GAACACCGAAAGGTCTTC (((.(((....))).))) | 35.2 °C | -15.2 kcal/mol
GCACTCCGAAAGGACTGC (((.(((....))).))) | 40.4 °C | -18.5 kcal/mol
GATTCCGGAAACGGGATC (((.(((....))).))) | 51.2 °C | -43 kcal/mol
GGAGTCCGAAAGGATTCC (((.(((....))).))) | 55.7 °C | -47.8 kcal/mol
GCAAACGAAAGTTTATGC ((((((....)))..))) | 31.9 °C | -17.2 kcal/mol
GATCCCGTTGGGGATC ((((((....)))))) | 64.7 °C | -42.4 kcal/mol
GATGGCGAAAGCCATATC ((((((....)))..))) | 52.5 °C | -10.6 kcal/mol
GGGACGGGAAACCGCCCC (((.(((....))).))) | 57.3 °C | -44.1 kcal/mol
GCCAAATCGAAAGATGGC (((..(((....)))))) | 47.4 °C | -27.2 kcal/mol
GGAATTGGAAACAACTCC (((.(((....))).))) | 30.3 °C | -22.2 kcal/mol
GATCCCAGTCGGGATC ((((((....)))))) | 61.3 °C | -33.4 kcal/mol
GAGATAGAAATATCTC ((((((....)))))) | 39 °C | -26.9 kcal/mol

Sequence | Tm [1] | folding enthalpy [2]
GAATGACGAAAGTCTTC (((.(((....)))))) | 34.6 °C | -16.6 kcal/mol
GTTTGCGGAAACACAAAC (((((.(....).))))) | 42.1 °C | -34.2 kcal/mol
GGTCTGGGAAACCAAACC (((.(((....))).))) | 35.1 °C | -29.9 kcal/mol
GTACAACGAAAGTTATAC (((.(((....))).))) | 30.4 °C | -19.1 kcal/mol
GTCGCCTCGAAAGAGGAC (((..(((....)))))) | 31.3 °C | -9.5 kcal/mol
GGCCTCCCGAAAGGGGCC (((..(((....)))))) | 59.1 °C | -18.7 kcal/mol
GCGACGGATCGC ((((....)))) | 46.8 °C | -14.9 kcal/mol
GGTGCAGAAATGCACC ((((((....)))))) | 68 °C | -25.9 kcal/mol
GATCGCGGAAACGTGGTC ((.(.((....)).).)) | 43.6 °C | -26.7 kcal/mol
GCTGTGCGAAAGCGCGGC ((.(.((....)).).)) | 66.6 °C | -25.3 kcal/mol
GATCATGCTCATGATC ((((((....)))))) | 51.3 °C | -44.1 kcal/mol
GAGGTGGGAAACCACCTC (((((((....))))))) | 69.2 °C | -31 kcal/mol
GGGCTTGGAAACAAACCC (((.(((....))).))) | 43.8 °C | -32.8 kcal/mol
GATGAAGCGAAAGCTATC (((..(((....)))))) | 28.4 °C | -10.4 kcal/mol
GAGGACGGAAACGTCCCC (.(((((....))))).) | 42.3 °C | -10.4 kcal/mol
GGTGGTCGAAAGACTACC (((.(((....))).))) | 57 °C | -43.2 kcal/mol
GTCTCTCCGAAAGGAGAC (((..(((....)))))) | 35.8 °C | -9.6 kcal/mol
GATCCCTTGCGGGATC ((((((....)))))) | 60.7 °C | -39.6 kcal/mol
GATCGATCGGTCGATC ((((((....)))))) | 52 °C | -41.6 kcal/mol
GCCGGGCGAAAGCCTAGC ((..(((....)))..)) | 44.1 °C | -13.6 kcal/mol
GGAACGGGAAACCGTCCC ((.((((....)))).)) | 48.2 °C | -18.5 kcal/mol
GATCCTTCGTAGGATC ((((((....)))))) | 53 °C | -33.7 kcal/mol
GAGATCCGAAAGGAGCTC (((.(((....))).))) | 60.8 °C | -44.9 kcal/mol
